Screens from PubChem.
Only some compounds are listed: those with a hit (about 2% of all), similar ones and a draw of the others.
L929 necroptosis = L929 zVAD cell death inhibition; L929 zVAD necroptosis rescue, ATP luminescence, 24 h; with zVAD 60 µM; viability rescue, % at 10 µM; 220,000 tested, 0.38% active; AID 1377;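 active = activation, scaled between plate controls, above about 75%, limit read from the data; inactive = activation under that limit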;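 note: 0% = zVAD with DMSO and 100% = DMSO alone without zVAD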
TbHK1 inh = T. brucei hexokinase 1 inhibition | recombinant TbHK1, G6PDH-coupled NADH A340 | inhibition, % at 10 µM | 220,000 tested, 0.11% active;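 active = inhibition of 50% or more in the single-dose primary screen; inactive = inhibition below 50%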
PfM18AAP inh = blocks P. falciparum M18 aspartyl aminopeptidase; 290,000 tested, 1.2% active; recombinant PfM18AAP, H-Glu-NHMec fluorogenic cleavage; inhibition, % at 7.35 µM;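 active = inhibition above the campaign mean inhibition over all tested compounds plus 3 SD, cut at about 28% in these data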;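 note: 0% = plate median of test compound wells and 100% = 2 mM ZnCl2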
TNF death inh = blocks TNF-alpha induced death of Jurkat FADD-/- cells | Jurkat FADD-/- TNF necroptosis rescue, ATP luminescence, 24 h; 0 = TNF only, 100 = no-TNF cells | activation (protection from cell death), % at 10 µM | 220,000 tested, 0.068% active | AID 463075;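 active = activation, meaning protection from cell death, of at least 50% relative to plate controls; inactive = activation below 50%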;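 note: necroptosis triggered by 40 ng/mL TNF-alpha added together with compound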
Lipid droplet = hepatic lipid droplet formation modulation | AML12 mouse hepatocytes, oleate lipid droplets, BODIPY imaging | inhibition, % at 6.5 µM | 240,000 tested, 0.4% active | AID 1656;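 active = lipid droplet intensity inhibited by at least 50%, with more than 500 cells counted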
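Assay system: AML12 hepatocytes (mouse); Probe or stimulus: oleic acid at 100 µM to induce lipid droplet formation; Dosing: compound at 6.5 µM only; Schedule: compound with oleate, overnight; Detection: fluorescence imaging, 20x objective, two fields per well; Measure: % inhibition of lipid droplet signal.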
RBBP9 inh = human RBBP9 hydrolase inhibition; inhibition, % at 7.94 µM; recombinant RBBP9, FP-Rh probe fluorescence polarization; O75884; 220,000 tested, 0.2% active;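 active = inhibition above the campaign mean of all tested compounds plus 3 SD, cut at about 14% in these data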;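 note: plate controls were DMSO wells with RBBP9 for no effect and wells lacking RBBP9 protein for full effect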
Target sequence (O75884 whole entry, looked up): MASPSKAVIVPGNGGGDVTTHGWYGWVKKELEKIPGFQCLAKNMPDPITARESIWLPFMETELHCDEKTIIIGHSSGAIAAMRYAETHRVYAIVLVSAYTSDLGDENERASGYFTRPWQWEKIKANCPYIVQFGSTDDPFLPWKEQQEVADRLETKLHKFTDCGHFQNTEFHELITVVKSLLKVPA
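Measured by: FP readout at 525/598 nm; material: recombinant human RBBP9; also added: Serine-hydrolase probe FP-Rh, 375 nM pre-mixing; medium: Tris buffer pH 8.0, NaCl, Pluronic; replication: one well per compound; doses: one concentration, 7.94 µM nominal, 0.794% DMSO; timing: preincubation 30 min plus labeling 45 min at 25 °C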
Hep lipid conf = confirmation of inhibitors of hepatic lipid droplet formation | shares compounds with Lipid droplet | 870 tested, 65% active | AML12 mouse hepatocytes, BODIPY lipid droplet imaging; droplets induced with 100 µM oleic acid | AID 463183 | inhibition, % at 5.2 µM;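 active = inhibition of lipid droplet metric at least 50%, with more than 300 cells in each of four replicates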;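 note: plate controls were DMSO with oleic acid for no effect and 5 µM Triacsin-C for full effect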
AML12 tox img = AML12 hepatocyte cytotoxicity (counter-screen); shares compounds with Lipid droplet; AML12 mouse hepatocytes, DAPI nuclear morphology cytotoxicity imaging; active compounds read high; cells fed 100 µM oleate overnight; z-score at 5 µM; 870 tested, 3% active; in the data active = z-score above about 6.3;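 note: compound exposure lasted overnight at 37 °C before fixation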
AML12 tox conf = AML12 hepatocyte cytotoxicity, confirmed; shares compounds with Lipid droplet; AML12 mouse hepatocyte viability, ATP luminescence; cells loaded with 100 µM oleic acid; cytotoxicity, % at 50 µM; 530 tested, under 10 active;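 active = cytotoxicity above 50% in each of four replicates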;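 note: compound exposure lasted overnight at 37 °C before the ATP read; 0% = DMSO-treated cells and 100% = wells with no cells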
Numbers without * were called inactive; ? = inconclusive; . = not tested or not shown.

SMILES	L929 necroptosis	TbHK1 inh	PfM18AAP inh	TNF death inh	Lipid droplet	RBBP9 inh	Hep lipid conf	AML12 tox img	AML12 tox conf
CCC(C)(C)NC(=O)C(c1sccc1C)N(Cc1ccco1)C(=O)c1csnn1 (stereo unspecified)	.	.	2	.	58*	.	70*	-0.47	12
O=C(NCC1CCCO1)c1ccc(Cl)c(S(=O)(=O)N2CCOCC2)c1 (stereo unspecified)	.	.	0	.	-1	.	.	.	.
Clc1ccc(CSc2cc3c(nn2)-c2ccccc2CC3)cc1	1	5	7	1	.	-6	.	.	.
O=C(NC(=S)Nc1ccccc1Cl)c1csnn1	0	4	3	-2	.	9	.	.	.
COc1cc(NC(=O)c2oc3ccccc3c2C)ccc1NC(=O)c1ccco1	.	.	-6	.	102*	.	111*	0.032	19
CCOC(=O)c1cc(CC)sc1NC(=O)C1CC(=O)NN1Cc1ccccc1 (stereo unspecified)	0	-5	2	-4	82*	1	110*	-0.28	-3
CCOC(=O)C1CCN(C(=O)C2(NC(=O)Nc3ccccc3C)CCCCC2)CC1	.	.	-10	.	81*	.	98*	-0.28	5
CCCc1cc(=O)n2[nH]c(-c3ccccc3)cc2n1	1	6	-2	0	4	-7	.	.	.
Cc1ccc2cc(/C=N/NC(=O)[C@H]3C[C@@H]3c3ccccc3)c(Cl)nc2c1	0	-8	-6	-3	75*	5	50	0.51	-1
COc1ccc(N(C(=O)CCl)C(C(=O)NCCc2ccccc2)c2cccs2)cc1Cl (stereo unspecified)	1	-1	-13	-16	127*	-11	?	34*	.
CCOC(=O)c1ccc(S(=O)(=O)NCC(c2ccc(N(C)C)cc2)c2c[nH]c3ccccc23)cc1 (stereo unspecified)	1	9	-3	4	96*	0	108*	0.39	14
Cc1cc([N+](=O)[O-])nn1CC(=O)NCc1ccc(Cl)cc1	.	.	0	.	.	.	.	.	.
O=C1C(NS(=O)(=O)c2ccccc2)=C(N2CCN(c3ccc(F)cc3)CC2)C(=O)c2ccccc21	0	-7	1	-3	79*	-6	81*	-1.4	17
CCOc1ccc(CCNC(=O)CCS(=O)(=O)c2ccc(C)cc2)cc1OCC	.	.	5	.	102*	.	95*	-0.82	8
CCN(CCCNC(=O)CNC(=O)Cn1cnc2ccccc2c1=O)c1ccccc1	3	-1	11	0	0	-8	.	.	.
Cc1c(C(=O)O)sc2nc3n(c(=O)c12)CCC(C)CC3 (stereo unspecified)	0	-3	-2	-1	93*	-10	27	-0.37	.
COc1c(-c2ccc([N+](=O)[O-])cc2[N+](=O)[O-])c(=O)n(C)c(=O)n1C	.	.	-1	.	-6	.	.	.	.
CC1CCN(C2=C(NS(=O)(=O)c3ccc(Br)cc3)C(=O)c3ccccc3C2=O)CC1	.	.	13	.	60*	.	114*	-0.12	23
c1cc[n+](CCC[n+]2ccccc2)cc1	.	.	0	.	56*	.	35	-0.4	.
O=C(CCCOc1ccccc1)NC(=S)Nc1ccccc1	1	0	2	0	-17	-4	.	.	.
CCc1cc(C(=O)N2CCCC(CO)(Cc3ccc(F)cc3)C2)n(C)n1 (stereo unspecified)	.	.	5	.	-30	.	.	.	.
CC(=O)Nc1ccc(NC(=O)CN(C)S(=O)(=O)c2ccc3c(c2)CCC(=O)N3)cc1	.	.	3	.	-3	.	.	.	.
Cc1ccc(N2C(N)=C(C#N)C(c3cc(CN4CCOCC4)cs3)C3=C2CC(C)(C)CC3=O)cc1 (stereo unspecified)	1	-9	0	0	75*	8	87*	0.078	3
CCOc1ccc(C(=O)NCCNC(=O)c2ccc(OCC)cc2)cc1	.	.	1	.	86*	.	96*	-0.41	18
Cc1cccc(-c2oc3ccc(-c4ccc5c(c4)OCO5)cc3c2C(=O)OCc2ccc(O)cc2)c1	.	.	3	.	-2	.	.	.	.
SMILES	L929 necroptosis	TbHK1 inh	PfM18AAP inh	TNF death inh	Lipid droplet	RBBP9 inh	Hep lipid conf	AML12 tox img	AML12 tox conf
Cc1ccc(NC(=O)CN2C(=O)COc3ccc(C)cc32)nc1	-1	7	2	1	.	-6	.	.	.
Cc1ccc(N2C(=O)CC2(C#N)c2ccc(OCc3ccccc3)cc2)cc1 (stereo unspecified)	1	14	-4	9	9	-4	.	.	.
CCc1ccc(NC(=O)CNC(=O)[C@@H]2Cc3ccccc3CN2C(=O)OC(C)(C)C)cc1	.	.	-1	.	54*	.	76*	-0.28	2
O=S(=O)(c1cccc(F)c1)N1CCCN(c2ccc(C(F)(F)F)cn2)CC1	1	-12	5	1	-11	6	.	.	.
O=C(Nc1cccc(Cn2cccn2)c1)c1cc2c(s1)CCCC2	13	-2	-6	5	55*	-9	57	-0.11	26
c1ccc(-c2cccc(-c3ccccn3)n2)nc1	33	9	8	-14	.	-8	.	.	.
COc1ccc(CC(=O)Nn2c(-c3ccccc3)nc3ccccc3c2=O)cc1	1	3	2	1	56*	-6	91*	-0.43	.
COc1c([N+](=O)[O-])cc(C(=O)NNC(=O)c2ccc(C)cc2)cc1[N+](=O)[O-]	.	.	3	.	56*	.	32	0.11	.
O=C(CSc1nc2ccccc2o1)N/N=C/c1ccccc1	0	27	15	2	15	8	.	.	.
CCCCC1CCC(C(=O)OC(C)C(=O)Nc2ccc(NC(C)=O)cc2)CC1 (stereo unspecified)	.	.	2	.	-9	.	.	.	.
O=C(NC(=S)NCCc1ccccc1)c1cccc(Cl)c1	.	.	3	.	-4	.	.	.	.
CS(=O)(=O)N(CC(=O)Nc1ccccc1Br)Cc1ccccc1	.	.	1	.	56*	.	67*	-0.76	9
COc1ccc(N=c2ssnc2Cl)cc1	0	16	18	-3	-11	-12	.	.	.
CCc1ccc(NC(=O)CSc2nc3ccccc3nc2N2CCCC2)cc1	.	.	2	.	74*	.	101*	0.98	1
O=C(CSC1=NC2(CCCCC2)N=C1c1ccccc1)Nc1ccc2c(c1)OCCO2	.	2	0	6	6	-5	.	.	.
COC(C[C@@H](O)C[C@@H](O)COCc1ccccc1)OC	0	2	.	1	113*	.	1	0.34	.
CCOc1ccc(CCNC(=O)C2CCN(S(=O)(=O)N3CCCCC3)CC2)cc1OCC	.	-1	19	2	108*	2	105*	-0.36	.
CCOc1ccc(CCNC(=O)CCNS(=O)(=O)c2ccc(Br)cc2)cc1OCC	.	.	-6	.	75*	.	98*	-0.36	15
COc1ccc(OC)c(/C=C/C(=O)N(C)CC(=O)Nc2cc(C)ccc2C)c1	2	-13	1	2	60*	-4	95*	-0.07	10
O=C(Nc1ccccn1)C(=O)Nc1ccccn1	0	-7	4	-1	11	0	.	.	.
